In ChEMBL document CHEMBL2086252, “Syntheses and evaluation of anticonvulsant activity of novel branched alkyl carbamates” (J Med Chem, 2012):
Activity calls are given as the source filed them. The calls are words filed in the database; no cut-off is given here.

How the values were obtained:
[1] = system: Mus musculus; assay: Anticonvulsant activity in albino CF1 mouse assessed as protection against subcutaneous metrazol-induced seizures at 30 mg/kg, ip after 0.5 hrs; type: functional, organism-based; parameters: dose 30 mg/kg
Summary of the method: (§1)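 Mice dosed ip at 30, 100 or 300 mg/kg, then tested 0.5 h and 4 h after administration in the MES or scMet test. Protection was recorded as animals protected over animals tested. Neurotoxicity was recorded as motor impairment or sedation, as animals affected over animals tested.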

[2] = system: Mus musculus; assay: Anticonvulsant activity in albino CF1 mouse assessed as protection against subcutaneous metrazol-induced seizures at 100 mg/kg, ip after 0.5 hrs; type: functional, organism-based; parameters: dose 100 mg/kg; summary of the method: as §1
[3] = system: Mus musculus; assay: Anticonvulsant activity in albino CF1 mouse assessed as protection against subcutaneous metrazol-induced seizures at 300 mg/kg, ip after 0.5 hrs; type: functional, organism-based; parameters: dose 300 mg/kg; summary of the method: as §1
[4] = system: Mus musculus; assay: Anticonvulsant activity in albino CF1 mouse assessed as protection against subcutaneous metrazol-induced seizures at 30 mg/kg, ip after 4 hrs; type: functional, organism-based; parameters: dose 30 mg/kg; summary of the method: as §1
[5] = system: Mus musculus; assay: Anticonvulsant activity in albino CF1 mouse assessed as protection against subcutaneous metrazol-induced seizures at 100 mg/kg, ip after 4 hrs; type: functional, organism-based; parameters: dose 100 mg/kg; summary of the method: as §1
[6] = system: Mus musculus; assay: Anticonvulsant activity in albino CF1 mouse assessed as protection against subcutaneous metrazol-induced seizures at 300 mg/kg, ip after 4 hrs; type: functional, organism-based; parameters: dose 300 mg/kg; summary of the method: as §1
[7] = system: Mus musculus; assay: Anticonvulsant activity in albino CF1 mouse assessed as protection against maximal electroshock-induced seizures at 30 mg/kg, ip after 0.5 hrs; type: functional, organism-based; parameters: dose 30 mg/kg; summary of the method: as §1
[8] = system: Mus musculus; assay: Anticonvulsant activity in albino CF1 mouse assessed as protection against maximal electroshock-induced seizures at 100 mg/kg, ip after 0.5 hrs; type: functional, organism-based; parameters: dose 100 mg/kg; summary of the method: as §1
[9] = system: Mus musculus; assay: Anticonvulsant activity in albino CF1 mouse assessed as protection against maximal electroshock-induced seizures at 300 mg/kg, ip after 0.5 hrs; type: functional, organism-based; parameters: dose 300 mg/kg; summary of the method: as §1
[10] = system: Mus musculus; assay: Anticonvulsant activity in albino CF1 mouse assessed as protection against maximal electroshock-induced seizures at 30 mg/kg, ip after 4 hrs; type: functional, organism-based; parameters: dose 30 mg/kg; summary of the method: as §1
[11] = system: Mus musculus; assay: Anticonvulsant activity in albino CF1 mouse assessed as protection against maximal electroshock-induced seizures at 100 mg/kg, ip after 4 hrs; type: functional, organism-based; parameters: dose 100 mg/kg; summary of the method: as §1
[12] = system: Mus musculus; assay: Anticonvulsant activity in albino CF1 mouse assessed as protection against maximal electroshock-induced seizures at 300 mg/kg, ip after 4 hrs; type: functional, organism-based; parameters: dose 300 mg/kg; summary of the method: as §1
[13] = system: Mus musculus; assay: Neurotoxicity in albino CF1 mouse assessed as minimal motor impairment at 30 mg/kg, ip after 0.5 hrs by rotarod test; type: toxicity, organism-based; parameters: dose 30 mg/kg, route intraperitoneal; conditions: in vivo; summary of the method: as §1
[14] = system: Mus musculus; assay: Neurotoxicity in albino CF1 mouse assessed as minimal motor impairment at 100 mg/kg, ip after 0.5 hrs by rotarod test; type: toxicity, organism-based; parameters: dose 100 mg/kg, route intraperitoneal; conditions: in vivo; summary of the method: as §1
[15] = system: Mus musculus; assay: Neurotoxicity in albino CF1 mouse assessed as minimal motor impairment at 300 mg/kg, ip after 0.5 hrs by rotarod test; type: toxicity, organism-based; parameters: dose 300 mg/kg, route intraperitoneal; conditions: in vivo; summary of the method: as §1
[16] = system: Mus musculus; assay: Neurotoxicity in albino CF1 mouse assessed as minimal motor impairment at 30 mg/kg, ip after 4 hrs by rotarod test; type: toxicity, organism-based; parameters: dose 30 mg/kg, route intraperitoneal; conditions: in vivo; summary of the method: as §1
[17] = system: Mus musculus; assay: Neurotoxicity in albino CF1 mouse assessed as minimal motor impairment at 100 mg/kg, ip after 4 hrs by rotarod test; type: toxicity, organism-based; parameters: dose 100 mg/kg, route intraperitoneal; conditions: in vivo; summary of the method: as §1
[18] = system: Mus musculus; assay: Neurotoxicity in albino CF1 mouse assessed as minimal motor impairment at 300 mg/kg, ip after 4 hrs by rotarod test; type: toxicity, organism-based; parameters: dose 300 mg/kg, route intraperitoneal; conditions: in vivo; summary of the method: as §1
[19] = system: Rattus norvegicus; assay: Anticonvulsant activity in Sprague-Dawley albino rat assessed as protection against maximal electroshock-induced seizures at 30 mg/kg, po after 30 mins; type: functional, organism-based; parameters: dose 30 mg/kg
Summary of the method: (§2)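 Rats dosed orally. Anti-MES protection was scored as animals protected over animals tested at each time after dosing. Neurotoxicity was scored as motor impairment or sedation, as animals affected over animals tested.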

[20] = system: Rattus norvegicus; assay: Anticonvulsant activity in Sprague-Dawley albino rat assessed as protection against maximal electroshock-induced seizures at 30 mg/kg, po after 1 hr; type: functional, organism-based; parameters: dose 30 mg/kg; summary of the method: as §2
[21] = system: Rattus norvegicus; assay: Anticonvulsant activity in Sprague-Dawley albino rat assessed as protection against maximal electroshock-induced seizures at 30 mg/kg, po after 2 hrs; type: functional, organism-based; parameters: dose 30 mg/kg; summary of the method: as §2
[22] = system: Rattus norvegicus; assay: Anticonvulsant activity in Sprague-Dawley albino rat assessed as protection against maximal electroshock-induced seizures at 30 mg/kg, po after 4 hrs; type: functional, organism-based; parameters: dose 30 mg/kg; summary of the method: as §2
[23] = system: Rattus norvegicus; assay: Neurotoxicity in Sprague-Dawley albino rat assessed as minimal motor impairment at 30 mg/kg, po by rotarod test; type: toxicity, organism-based; parameters: dose 30 mg/kg, route oral; conditions: in vivo; summary of the method: as §2
[24] = system: Rattus norvegicus; assay: Neurotoxicity in pilocarpine-induced status epilepticus Sprague-Dawley albino rat model assessed as minimal motor impairment at 100 mg/kg, ip after 0.25 hr by rotarod test; type: toxicity, organism-based; parameters: dose 100 mg/kg, route intraperitoneal; conditions: in vivo
[25] = system: Rattus norvegicus; assay: Neurotoxicity in pilocarpine-induced status epilepticus Sprague-Dawley albino rat model assessed as minimal motor impairment at 300 mg/kg, ip after 0.25 hr by rotarod test; type: toxicity, organism-based; parameters: dose 300 mg/kg, route intraperitoneal; conditions: in vivo
Summary of the method: (§3)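 Rat pilocarpine status epilepticus model: test carbamate given at 0 or 30 min after the first observed Racine stage 3 motor seizure, which marks SE onset. Neurotoxicity was scored within the same model.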

[26] = system: Rattus norvegicus; assay: Neurotoxicity in pilocarpine-induced status epilepticus Sprague-Dawley albino rat model assessed as minimal motor impairment at 100 mg/kg, ip after 0.5 hrs by rotarod test; type: toxicity, organism-based; parameters: dose 100 mg/kg, route intraperitoneal; conditions: in vivo
[27] = system: Rattus norvegicus; assay: Neurotoxicity in pilocarpine-induced status epilepticus Sprague-Dawley albino rat model assessed as minimal motor impairment at 300 mg/kg, ip after 0.5 hrs by rotarod test; type: toxicity, organism-based; parameters: dose 300 mg/kg, route intraperitoneal; conditions: in vivo; summary of the method: as §3
[28] = system: Rattus norvegicus; assay: Neurotoxicity in pilocarpine-induced status epilepticus Sprague-Dawley albino rat model assessed as minimal motor impairment at 100 mg/kg, ip after 1 hr by rotarod test; type: toxicity, organism-based; parameters: dose 100 mg/kg, route intraperitoneal; conditions: in vivo
[29] = system: Rattus norvegicus; assay: Neurotoxicity in pilocarpine-induced status epilepticus Sprague-Dawley albino rat model assessed as minimal motor impairment at 300 mg/kg, ip after 1 hr by rotarod test; type: toxicity, organism-based; parameters: dose 300 mg/kg, route intraperitoneal; conditions: in vivo; summary of the method: as §3
[30] = system: Rattus norvegicus; assay: Neurotoxicity in pilocarpine-induced status epilepticus Sprague-Dawley albino rat model assessed as minimal motor impairment at 100 mg/kg, ip after 2 hrs by rotarod test; type: toxicity, organism-based; parameters: dose 100 mg/kg, route intraperitoneal; conditions: in vivo
[31] = system: Rattus norvegicus; assay: Neurotoxicity in pilocarpine-induced status epilepticus Sprague-Dawley albino rat model assessed as minimal motor impairment at 300 mg/kg, ip after 2 hrs by rotarod test; type: toxicity, organism-based; parameters: dose 300 mg/kg, route intraperitoneal; conditions: in vivo; summary of the method: as §3
[32] = system: Rattus norvegicus; assay: Neurotoxicity in pilocarpine-induced status epilepticus Sprague-Dawley albino rat model assessed as minimal motor impairment at 100 mg/kg, ip after 4 hrs by rotarod test; type: toxicity, organism-based; parameters: dose 100 mg/kg, route intraperitoneal; conditions: in vivo
[33] = system: Rattus norvegicus; assay: Neurotoxicity in pilocarpine-induced status epilepticus Sprague-Dawley albino rat model assessed as minimal motor impairment at 300 mg/kg, ip after 4 hrs by rotarod test; type: toxicity, organism-based; parameters: dose 300 mg/kg, route intraperitoneal; conditions: in vivo; summary of the method: as §3
[34] = system: Rattus norvegicus; assay: Anticonvulsant activity in ip dosed Sprague-Dawley albino rat assessed as protection against pilocarpine-induced status epilepticus after 0.5 hrs; type: functional
Summary of the method: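 Pilocarpine status epilepticus model in rats. Number and severity of convulsive seizures were observed behaviourally.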

## CCCCC(CC)COC(N)=O (racemic)
[1]
  Activity: inactive
[2]
  Activity: inactive
[3]
  Activity: Active
[4]
  Activity: inactive
[5]
  Activity: inactive
[6]
  Activity: inactive
[7]
  Activity: inactive
[8]
  Activity: Active
[9]
  Activity: Active
[10]
  Activity: inactive
[11]
  Activity: inactive
[12]
  Activity: Active
[13]
  Activity: Non-toxic
[14]
  Activity: Non-toxic
[15]
  Activity: Toxic
[16]
  Activity: Non-toxic
[17]
  Activity: Non-toxic
[18]
  Activity: Non-toxic
[19]
  Activity: inactive
[20]
  Activity: inactive
[21]
  Activity: inactive
[22]
  Activity: inactive
[23]
  Activity: Non-toxic
[24]
  Activity: Non-toxic
[25]
  Activity: Toxic
[26]
  Activity: Non-toxic
[27]
  Activity: Toxic
[28]
  Activity: Non-toxic
[29]
  Activity: Toxic
[30]
  Activity: Non-toxic
[31]
  Activity: Toxic
[32]
  Activity: Non-toxic
[33]
  Activity: Toxic

## NC(=O)N1c2ccccc2C=Cc2ccccc21 [CARBAMAZEPINE]
[34]
  ED50: 50 mg/kg
